{
  "source": "ChEMBL document CHEMBL1123457",
  "about": "“Effect of methoxy substitution on the adrenergic activity of three structurally related alpha 2-adrenoreceptor antagonists” (J Med Chem, 1986)",
  "key": {"[1]": {"organism": "Rattus norvegicus", "experiment": "Agonist potency of phenylephrine in rat isolated anococcygeus muscle", "format": "functional, Muscle tissue"}, "[2]": {"molecular_target": "T1, Adrenergic receptor alpha-1 (Rattus norvegicus) (UniProt P15823+P23944+P43140)", "experiment": "Antagonist potency towards alpha-1 adrenergic receptor in the rat isolated anococcygeus with reference to pA2 idazoxan (postjunctional)"}, "[3]": {"molecular_target": "T2, Alpha-2 adrenergic receptor (Mus musculus) (UniProt P30545+Q01338+Q01337)", "experiment": "Antagonist potency towards alpha-2 adrenergic receptor in the mouse isolated electrically stimulated vas deferens with reference to idazoxan (prejunctional)", "format": "functional, tissue-based", "outline": "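Mouse vas deferens (adult male MFI mice, >30 g) under 0.5 g tension in magnesium-free Krebs, 30 °C, 95% O2/5% CO2. Field stimulation at 0.1 Hz, 3-ms pulses, 100-140 V giving about 100 mg twitch, isometric recording. Twitches were inhibited by 110 nM clonidine in the Krebs.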"}, "[4]": {"tested_on": "Adrenergic receptor alpha-1 (Mus musculus)", "experiment": "Agonist potency towards alpha-1 adrenergic receptor in the mouse isolated electrically stimulated vas deferens with reference to phenylephrine (postjunctional)"}, "[5]": {"molecular_target": "T2, Alpha-2 adrenergic receptor (Mus musculus)", "experiment": "Agonist potency towards alpha-2 adrenergic receptor in the mouse isolated electrically stimulated vas deferens with reference to clonidine (prejunctional)", "format": "functional, tissue-based", "outline": "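Mouse vas deferens from adult male MFI mice (>30 g), 0.5 g initial tension, in magnesium-free Krebs at 30 °C, gassed 95% O2/5% CO2. Field stimulation at 0.1 Hz with 3-ms pulses; voltage of 100-140 V set to give about 100 mg twitch, recorded isometrically. Repeated cumulative concentration-response curves to clonidine were run until ID50 values were consistent.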"}, "[6]": {"tested_on": "Adrenergic receptor alpha-1 (Rattus norvegicus)", "experiment": "Antagonist potency towards alpha-1 adrenergic receptor in the rat isolated anococcygeus with reference to pA2 idazoxan (postjunctional)"}, "[7]": {"molecular_target": "T3, Adrenergic receptor alpha-1 (Rattus norvegicus, UniProt P15823+P23944+P43140)", "T3 sequence (P15823 whole entry)": "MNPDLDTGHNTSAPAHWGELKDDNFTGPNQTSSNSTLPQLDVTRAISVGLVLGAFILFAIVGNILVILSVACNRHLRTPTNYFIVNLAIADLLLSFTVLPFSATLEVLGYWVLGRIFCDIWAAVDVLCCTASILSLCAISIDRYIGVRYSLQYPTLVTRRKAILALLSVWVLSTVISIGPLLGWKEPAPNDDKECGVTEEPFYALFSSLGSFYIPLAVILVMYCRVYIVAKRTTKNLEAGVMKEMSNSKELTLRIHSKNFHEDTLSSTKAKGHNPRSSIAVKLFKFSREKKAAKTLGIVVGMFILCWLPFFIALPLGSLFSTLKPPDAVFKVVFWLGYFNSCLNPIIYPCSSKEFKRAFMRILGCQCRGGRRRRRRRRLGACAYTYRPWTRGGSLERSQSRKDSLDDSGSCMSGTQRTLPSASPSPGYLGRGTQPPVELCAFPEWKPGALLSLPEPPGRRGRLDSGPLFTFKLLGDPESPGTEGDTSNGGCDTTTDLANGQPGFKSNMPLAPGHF", "T3 sequence (P23944 whole entry)": "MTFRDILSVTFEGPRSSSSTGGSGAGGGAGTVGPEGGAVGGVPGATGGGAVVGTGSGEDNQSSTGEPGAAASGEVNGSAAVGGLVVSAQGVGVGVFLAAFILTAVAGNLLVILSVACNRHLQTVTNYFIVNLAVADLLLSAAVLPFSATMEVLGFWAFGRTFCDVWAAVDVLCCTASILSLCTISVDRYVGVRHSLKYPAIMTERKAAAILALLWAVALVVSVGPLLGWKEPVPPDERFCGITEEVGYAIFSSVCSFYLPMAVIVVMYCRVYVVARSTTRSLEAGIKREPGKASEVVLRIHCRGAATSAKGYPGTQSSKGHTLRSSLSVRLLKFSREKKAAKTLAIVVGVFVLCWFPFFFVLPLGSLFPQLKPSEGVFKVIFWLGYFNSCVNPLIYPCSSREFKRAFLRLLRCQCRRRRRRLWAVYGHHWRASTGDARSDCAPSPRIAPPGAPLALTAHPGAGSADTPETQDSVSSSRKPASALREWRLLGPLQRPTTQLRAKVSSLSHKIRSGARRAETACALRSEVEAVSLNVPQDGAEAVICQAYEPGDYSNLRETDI", "T3 sequence (P43140 whole entry)": "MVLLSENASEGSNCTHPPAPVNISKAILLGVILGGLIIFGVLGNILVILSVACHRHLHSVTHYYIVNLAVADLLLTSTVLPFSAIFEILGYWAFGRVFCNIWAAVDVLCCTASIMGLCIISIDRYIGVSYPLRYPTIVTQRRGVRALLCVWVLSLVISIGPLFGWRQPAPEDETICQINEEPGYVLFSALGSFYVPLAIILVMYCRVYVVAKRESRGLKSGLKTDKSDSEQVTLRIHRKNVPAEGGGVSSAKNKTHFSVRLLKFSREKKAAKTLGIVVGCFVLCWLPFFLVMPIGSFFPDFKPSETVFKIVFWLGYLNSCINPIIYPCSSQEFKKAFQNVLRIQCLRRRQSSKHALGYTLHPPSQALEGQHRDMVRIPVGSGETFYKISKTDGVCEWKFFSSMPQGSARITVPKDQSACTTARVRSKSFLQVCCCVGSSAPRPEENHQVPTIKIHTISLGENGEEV", "experiment": "Antagonist potency towards alpha-1 adrenergic receptor in the rat electrically stimulated vas deferens with reference to phenylephrine", "format": "functional, tissue-based"}, "[8]": {"molecular_target": "T4, Adrenergic receptor alpha-2 (Rattus norvegicus, UniProt P22086+P19328+P22909)", "T4 sequence (P22086 whole entry)": "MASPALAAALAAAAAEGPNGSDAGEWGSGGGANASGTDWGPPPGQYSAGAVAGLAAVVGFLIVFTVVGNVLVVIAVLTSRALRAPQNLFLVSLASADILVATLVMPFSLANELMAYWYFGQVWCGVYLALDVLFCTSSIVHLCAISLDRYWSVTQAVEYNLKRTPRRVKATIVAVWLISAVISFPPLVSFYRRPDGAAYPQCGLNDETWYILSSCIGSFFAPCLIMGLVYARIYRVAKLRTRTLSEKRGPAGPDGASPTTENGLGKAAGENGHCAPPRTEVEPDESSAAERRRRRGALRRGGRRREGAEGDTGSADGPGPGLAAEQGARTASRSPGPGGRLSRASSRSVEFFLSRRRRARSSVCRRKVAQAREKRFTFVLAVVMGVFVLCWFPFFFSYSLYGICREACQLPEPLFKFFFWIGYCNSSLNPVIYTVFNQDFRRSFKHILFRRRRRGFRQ", "T4 sequence (P19328 whole entry)": "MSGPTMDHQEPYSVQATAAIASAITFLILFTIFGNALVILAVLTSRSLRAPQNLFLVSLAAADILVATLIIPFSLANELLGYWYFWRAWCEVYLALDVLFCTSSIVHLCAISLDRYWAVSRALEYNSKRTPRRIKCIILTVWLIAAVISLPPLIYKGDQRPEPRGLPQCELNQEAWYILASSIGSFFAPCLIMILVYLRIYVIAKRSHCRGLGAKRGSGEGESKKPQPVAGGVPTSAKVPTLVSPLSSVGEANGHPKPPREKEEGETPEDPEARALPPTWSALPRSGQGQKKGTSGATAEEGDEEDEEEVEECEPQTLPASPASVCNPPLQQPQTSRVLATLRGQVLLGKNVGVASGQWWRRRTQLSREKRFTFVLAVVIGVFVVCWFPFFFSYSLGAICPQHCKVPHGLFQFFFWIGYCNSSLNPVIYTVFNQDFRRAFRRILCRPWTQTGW", "T4 sequence (P22909 whole entry)": "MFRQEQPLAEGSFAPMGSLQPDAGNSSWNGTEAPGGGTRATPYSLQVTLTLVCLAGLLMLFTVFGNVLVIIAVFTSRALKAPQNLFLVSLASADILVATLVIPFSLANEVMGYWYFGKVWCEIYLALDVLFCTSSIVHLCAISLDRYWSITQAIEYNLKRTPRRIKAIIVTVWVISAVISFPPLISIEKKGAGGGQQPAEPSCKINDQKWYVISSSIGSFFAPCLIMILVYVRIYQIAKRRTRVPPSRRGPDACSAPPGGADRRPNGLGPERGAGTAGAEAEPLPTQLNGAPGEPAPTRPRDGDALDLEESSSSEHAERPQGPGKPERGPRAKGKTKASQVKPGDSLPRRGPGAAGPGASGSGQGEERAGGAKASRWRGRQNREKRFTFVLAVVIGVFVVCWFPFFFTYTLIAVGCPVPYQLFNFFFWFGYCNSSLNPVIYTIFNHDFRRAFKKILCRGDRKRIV", "experiment": "Antagonist potency towards alpha-2 adrenergic receptor in the rat electrically stimulated vas deferens with reference to P-aminoclonidine", "format": "functional, tissue-based"}, "[9]": {"tested_on": "Adrenergic receptor alpha-1 (Rattus norvegicus)", "experiment": "Agonist potency towards alpha-1 adrenergic receptor in the rat isolated anococcygeus with reference to phenylephrine (postjunctional)"}, "[10]": {"molecular_target": "T1, Adrenergic receptor alpha-1 (Rattus norvegicus)", "experiment": "Agonist potency towards alpha-1 adrenergic receptor in the rat isolated electrically stimulated vas deferens with reference to phenylephrine (postjunctional)", "format": "functional, tissue-based", "outline": "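Vas deferens in Krebs solution (NaCl 118 mM, KCl 4.7 mM, CaCl2 2.5 mM, KH2PO4 1.2 mM, MgSO4 0.6 mM, NaHCO3 25 mM, dextrose 11.1 mM), gassed with 95% O2/5% CO2, at 30 °C. Intramural nerves stimulated with 3-ms rectangular pulses, 40 V, 0.1 Hz. Contractions recorded isometrically.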"}, "[11]": {"molecular_target": "T1, Adrenergic receptor alpha-1 (Rattus norvegicus)", "experiment": "Antagonist potency towards alpha-1 adrenergic receptor in the rat isolated electrically stimulated vas deferens with reference to pA2 idazoxan (postjunctional)", "format": "functional, tissue-based"}},
  "data": [
    {"smiles": "CNC[C@H](O)c1cccc(O)c1", "note": "[PHENYLEPHRINE]", "values": [
      {"measurement": "pD2", "setting": "[1]", "value": 6.54}
    ]},
    {"smiles": "COC(Oc1ccc(Cl)c(Cl)c1)C1=NCCN1", "note": "(configuration not stated)", "values": [
      {"measurement": "Potency", "setting": "[2]", "value": 0.063},
      {"measurement": "Potency", "setting": "[3]", "value": 0.0021},
      {"measurement": "Potency", "setting": "[4]", "value": 0},
      {"measurement": "Potency", "setting": "[5]", "value": 0}
    ]},
    {"smiles": "COC1(CN2CCCCC2)COc2ccccc2O1", "note": "(configuration not stated)", "values": [
      {"measurement": "Potency", "setting": "[6]", "value": "< 0.012"},
      {"measurement": "Potency", "setting": "[3]", "value": 0.00065},
      {"measurement": "pA2", "setting": "[7]", "value": "< 4.48"},
      {"measurement": "pA2", "setting": "[8]", "value": 5.19},
      {"measurement": "Potency", "setting": "[9]", "value": 0},
      {"measurement": "Potency", "setting": "[5]", "value": 0}
    ]},
    {"smiles": "COC1(C2=NCCN2)COc2ccccc2O1", "note": "(configuration not stated)", "values": [
      {"measurement": "Potency", "setting": "[3]", "value": 11.3},
      {"measurement": "pA2", "setting": "[7]", "value": 7.43},
      {"measurement": "pA2", "setting": "[8]", "value": 9.92},
      {"measurement": "Potency", "setting": "[5]", "value": 0},
      {"measurement": "Potency", "setting": "[10]", "value": 0},
      {"measurement": "Potency", "setting": "[11]", "value": 8.3}
    ]},
    {"smiles": "CCN(CC)CC1(OC)COc2ccccc2O1", "note": "(configuration not stated)", "values": [
      {"measurement": "Potency", "setting": "[2]", "value": "< 0.012"},
      {"measurement": "Potency", "setting": "[3]", "value": 0.0037},
      {"measurement": "Potency", "setting": "[4]", "value": 0},
      {"measurement": "Potency", "setting": "[5]", "value": 0}
    ]},
    {"smiles": "c1ccc2c(c1)OCC(C1=NCCN1)O2", "note": "(configuration not stated)", "values": [
      {"measurement": "Potency", "setting": "[3]", "value": 1},
      {"measurement": "Potency", "setting": "[5]", "value": 0},
      {"measurement": "Potency", "setting": "[10]", "value": 0},
      {"measurement": "Potency", "setting": "[11]", "value": 1}
    ]},
    {"smiles": "Clc1ccc(OCC2=NCCN2)cc1Cl", "values": [
      {"measurement": "Potency", "setting": "[3]", "value": 0.018},
      {"measurement": "Potency", "setting": "[5]", "value": "< 0.0008"},
      {"measurement": "Potency", "setting": "[10]", "value": 0.16}
    ]},
    {"smiles": "CCN(CC)CC1COc2ccccc2O1", "note": "(configuration not stated)", "values": [
      {"measurement": "Potency", "setting": "[2]", "value": 0.52},
      {"measurement": "Potency", "setting": "[3]", "value": 0.033},
      {"measurement": "Potency", "setting": "[4]", "value": 0},
      {"measurement": "Potency", "setting": "[5]", "value": 0}
    ]},
    {"smiles": "c1ccc2c(c1)OCC(CN1CCCCC1)O2", "note": "(configuration not stated) [PIPEROXAN]", "values": [
      {"measurement": "Potency", "setting": "[3]", "value": 0.29},
      {"measurement": "pA2", "setting": "[8]", "value": 7.54},
      {"measurement": "Potency", "setting": "[5]", "value": 0},
      {"measurement": "Potency", "setting": "[10]", "value": 0},
      {"measurement": "Potency", "setting": "[11]", "value": 4.8}
    ]}
  ]
}
